Experimental findings from ChEMBL document CHEMBL3817780, “Structure-Based Design of 1,4-Dibenzoylpiperazines as β-Catenin/B-Cell Lymphoma 9 Protein-Protein Interaction Inhibitors” (ACS Med Chem Lett, 2016) are described below.

The target in data set [1] is T1, beta-catenin-B-cell lymphoma 9 protein complex (Homo sapiens, UniProt P35222).
T1 sequence (P35222 whole entry): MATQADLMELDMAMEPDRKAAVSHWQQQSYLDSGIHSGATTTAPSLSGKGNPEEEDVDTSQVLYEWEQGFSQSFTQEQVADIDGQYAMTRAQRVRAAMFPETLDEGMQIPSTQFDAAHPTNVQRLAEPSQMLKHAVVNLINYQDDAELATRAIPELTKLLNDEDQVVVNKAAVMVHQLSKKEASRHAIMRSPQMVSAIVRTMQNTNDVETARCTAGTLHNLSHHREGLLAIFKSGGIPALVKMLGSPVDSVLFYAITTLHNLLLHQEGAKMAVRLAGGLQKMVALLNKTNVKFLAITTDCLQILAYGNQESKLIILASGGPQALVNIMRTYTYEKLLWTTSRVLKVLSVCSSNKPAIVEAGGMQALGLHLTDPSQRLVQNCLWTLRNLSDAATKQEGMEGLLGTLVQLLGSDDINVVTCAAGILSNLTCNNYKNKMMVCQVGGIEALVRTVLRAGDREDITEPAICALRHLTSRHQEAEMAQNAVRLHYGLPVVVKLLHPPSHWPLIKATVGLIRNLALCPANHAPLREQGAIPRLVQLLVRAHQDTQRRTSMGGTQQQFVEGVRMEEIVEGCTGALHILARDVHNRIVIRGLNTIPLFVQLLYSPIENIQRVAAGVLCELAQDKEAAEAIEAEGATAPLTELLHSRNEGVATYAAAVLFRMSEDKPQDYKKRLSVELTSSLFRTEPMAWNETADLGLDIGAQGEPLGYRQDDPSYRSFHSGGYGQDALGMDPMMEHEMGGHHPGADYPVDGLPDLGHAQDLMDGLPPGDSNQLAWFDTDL
T1 sequence (O00512 whole entry): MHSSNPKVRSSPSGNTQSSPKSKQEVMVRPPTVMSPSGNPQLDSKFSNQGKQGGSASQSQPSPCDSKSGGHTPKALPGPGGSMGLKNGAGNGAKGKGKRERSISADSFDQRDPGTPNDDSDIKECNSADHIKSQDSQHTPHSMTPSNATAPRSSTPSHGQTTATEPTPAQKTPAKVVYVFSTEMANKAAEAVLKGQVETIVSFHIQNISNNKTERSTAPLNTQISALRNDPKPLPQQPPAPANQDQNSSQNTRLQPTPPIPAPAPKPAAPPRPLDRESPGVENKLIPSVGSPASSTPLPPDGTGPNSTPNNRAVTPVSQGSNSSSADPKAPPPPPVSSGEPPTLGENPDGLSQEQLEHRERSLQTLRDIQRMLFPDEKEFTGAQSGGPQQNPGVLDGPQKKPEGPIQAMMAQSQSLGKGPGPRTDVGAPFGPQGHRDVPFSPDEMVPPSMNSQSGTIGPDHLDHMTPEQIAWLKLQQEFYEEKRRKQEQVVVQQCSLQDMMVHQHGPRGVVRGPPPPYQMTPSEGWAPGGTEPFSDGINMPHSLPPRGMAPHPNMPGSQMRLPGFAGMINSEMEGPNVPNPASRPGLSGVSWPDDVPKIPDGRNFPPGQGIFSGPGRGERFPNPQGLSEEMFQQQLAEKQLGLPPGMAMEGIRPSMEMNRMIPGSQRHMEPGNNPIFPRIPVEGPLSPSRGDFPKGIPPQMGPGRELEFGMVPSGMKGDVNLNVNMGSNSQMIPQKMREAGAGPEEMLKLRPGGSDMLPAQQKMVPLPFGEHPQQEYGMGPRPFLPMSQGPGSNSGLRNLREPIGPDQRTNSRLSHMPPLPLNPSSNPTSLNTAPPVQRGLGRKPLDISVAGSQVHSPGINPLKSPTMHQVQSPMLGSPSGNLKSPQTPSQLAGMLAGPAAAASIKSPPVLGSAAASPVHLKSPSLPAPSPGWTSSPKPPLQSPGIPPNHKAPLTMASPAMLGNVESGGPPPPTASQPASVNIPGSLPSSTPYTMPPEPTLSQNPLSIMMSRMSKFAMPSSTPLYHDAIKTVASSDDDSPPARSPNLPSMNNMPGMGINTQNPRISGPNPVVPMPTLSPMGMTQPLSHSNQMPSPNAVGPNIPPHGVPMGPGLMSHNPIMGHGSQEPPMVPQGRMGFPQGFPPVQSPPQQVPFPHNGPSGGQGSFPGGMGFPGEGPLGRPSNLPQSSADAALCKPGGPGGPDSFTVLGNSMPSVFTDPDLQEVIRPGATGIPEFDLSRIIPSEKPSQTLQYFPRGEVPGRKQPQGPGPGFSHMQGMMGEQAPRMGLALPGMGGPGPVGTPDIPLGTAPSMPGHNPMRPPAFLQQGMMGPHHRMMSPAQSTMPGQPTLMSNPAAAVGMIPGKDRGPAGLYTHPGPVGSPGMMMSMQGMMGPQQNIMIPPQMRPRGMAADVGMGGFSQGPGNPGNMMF
Put plainly: Competitive inhibition of wild type beta-catenin (unknown origin) expressed in Escherichia coli BL21 DE3 interaction with N-terminally biotinylated human BCL9 (350 to 375 residues) by alpha screen assay. An outline of the steps:
(§1)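 Competitive AlphaScreen binding assays run in parallel against wild-type β-catenin, one with the BCL9 partner and one with the E-cadherin partner; data given as mean ± standard deviation, n = 3.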
In general terms: Alpha assays give light when donor and acceptor beads are brought close together.

The target in data set [2] is T2, Catenin beta-1 (Homo sapiens) (UniProt P35222).
T2 sequence (whole entry): T1 sequence (P35222 whole entry)
Put plainly: Inhibition of beta-catenin (unknown origin) expressed in HEK293 cells after 24 hrs by topflash dual luciferase reporter gene assay. The format is cell-based. An outline of the steps:
(§2)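 HEK293 cells transfected with pcDNA3.1−β-catenin; TOPFlash reporter carries wild-type Tcf binding sites and FOPFlash carries mutant Tcf sites; luciferase activity read across a dose series; mean ± standard deviation, n = 2.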
A general note: A reporter such as luciferase makes a cellular process visible.

Another data set has as its system SW480. Kind of data set: Cytotoxicity against Wnt-activated human SW480 cells assessed as reduction in cell viability after 72 hrs by MTS assay. Format: functional, cell-based. Particulars: SW480, 72 h. (Tetrazolium dyes change colour on reduction, which living cells bring about.)
A short description of data set [3]: Cytotoxicity against Wnt-activated human HCT116 cells assessed as reduction in cell viability after 72 hrs by MTS assay. As to conditions: HCT-116, 72 h. The format is functional, cell-based.
Data set [4] relates to A549. Kind of data set: Cytotoxicity against Wnt-signaling latent human A549 cells assessed as reduction in cell viability after 72 hrs by MTS assay. The format is functional, cell-based. As to conditions: A549, 72 h.
The test system of another data set is HEK293. Put plainly: Cytotoxicity against HEK293 cells assessed as reduction in cell viability after 72 hrs by MTS assay. The format is cell-based. Particulars: Homo sapiens, HEK293, 72 h.
The subject of data set [5] is A549. Kind of data set: Selectivity ratio of IC50 for human A549 cells to IC50 for human SW480 cells. Format: functional.
In data set [6] the test system is A549. Put plainly: Selectivity ratio of IC50 for human A549 cells to IC50 for human HCT116 cells. Format: functional.
The nature of data set [7]: Selectivity ratio of IC50 for HEK293 cells to IC50 for human SW480 cells. Format: ADME, cell-based. Particulars: HEK293 cells versus SW480 cells, read-out: Ratio IC50.
Data set [8] is described as follows: Selectivity ratio of IC50 for human HEK293 cells to IC50 for human HCT116 cells. Format: ADME, cell-based. Particulars: HEK293 cells versus HCT116 cells, read-out: Ratio IC50.
For a further data set, the species on record is Homo sapiens. Put plainly: Selectivity ratio of Ki for wild type beta-catenin (unknown origin)/ N-terminally biotinylated human BCL9 (350 to 375 residues) interaction to Ki for wild type beta-catenin (unknown origin)/N-terminally biotinylated human E-cadherin (824 to 887 residues) interaction.
For data set [9], the target named is Cadherin-1/Transcription factor 7-like 2 (Homo sapiens, UniProt P12830+Q9NQB0). Put plainly: Competitive inhibition of wild type beta-catenin (unknown origin) expressed in Escherichia coli BL21 DE3 interaction with N-terminally biotinylated human E-cadherin (824 to 887 residues) by alpha screen assay. An outline of the steps: as §1
The nature of data set [10]: Competitive inhibition of N-terminally fluorescein-labeled human BCL9 (350 to 375 residues) interaction with beta-catenin E155A mutant (138 to 686 residues) (unknown origin) expressed in Escherichia coli BL21 DE3 after 3 hrs by fluorescence polarization assay.
Data set [11] is described as follows: Competitive inhibition of N-terminally fluorescein-labeled human BCL9 (350 to 375 residues) interaction with beta-catenin D145A/E155A double mutant (138 to 686 residues) (unknown origin) expressed in Escherichia coli BL21 DE3 after 3 hrs by fluorescence polarization assay.
A short description of data set [12]: Competitive inhibition of N-terminally fluorescein-labeled human BCL9 (350 to 375 residues) interaction with beta-catenin D145A mutant (138 to 686 residues) (unknown origin) expressed in Escherichia coli BL21 DE3 after 3 hrs by fluorescence polarization assay.
For data set [13], the target named is T2, Catenin beta-1 (Homo sapiens). Kind of data set: Inhibition of beta-catenin (unknown origin) expressed in HEK293 cells up to 100 uM after 24 hrs by fopflash dual luciferase reporter gene assay. Format: cell-based. An outline of the steps:
as §2

Calls of active or inactive are those of the source. The rule behind the calls is not given here.

Chain of Cadherin-1/Transcription factor 7-like 2 (Q9NQB0 whole entry, the tested form may be a part): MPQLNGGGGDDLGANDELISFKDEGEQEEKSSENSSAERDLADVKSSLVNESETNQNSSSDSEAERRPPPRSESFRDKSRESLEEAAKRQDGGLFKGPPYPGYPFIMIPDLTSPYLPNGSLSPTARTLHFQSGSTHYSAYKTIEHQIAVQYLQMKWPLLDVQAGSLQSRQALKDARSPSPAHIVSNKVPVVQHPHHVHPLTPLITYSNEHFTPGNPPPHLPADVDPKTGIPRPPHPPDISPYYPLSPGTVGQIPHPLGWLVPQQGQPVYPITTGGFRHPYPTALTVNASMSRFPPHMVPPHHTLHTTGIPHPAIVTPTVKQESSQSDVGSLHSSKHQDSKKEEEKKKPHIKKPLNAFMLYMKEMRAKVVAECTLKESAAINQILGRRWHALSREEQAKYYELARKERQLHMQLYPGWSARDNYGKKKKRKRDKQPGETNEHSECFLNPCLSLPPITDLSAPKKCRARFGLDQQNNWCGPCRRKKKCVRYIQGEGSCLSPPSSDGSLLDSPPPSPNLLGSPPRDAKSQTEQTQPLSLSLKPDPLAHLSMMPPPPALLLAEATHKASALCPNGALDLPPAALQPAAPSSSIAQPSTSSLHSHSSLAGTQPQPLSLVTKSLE
Chain of Cadherin-1/Transcription factor 7-like 2 (P12830 whole entry, the tested form may be a part): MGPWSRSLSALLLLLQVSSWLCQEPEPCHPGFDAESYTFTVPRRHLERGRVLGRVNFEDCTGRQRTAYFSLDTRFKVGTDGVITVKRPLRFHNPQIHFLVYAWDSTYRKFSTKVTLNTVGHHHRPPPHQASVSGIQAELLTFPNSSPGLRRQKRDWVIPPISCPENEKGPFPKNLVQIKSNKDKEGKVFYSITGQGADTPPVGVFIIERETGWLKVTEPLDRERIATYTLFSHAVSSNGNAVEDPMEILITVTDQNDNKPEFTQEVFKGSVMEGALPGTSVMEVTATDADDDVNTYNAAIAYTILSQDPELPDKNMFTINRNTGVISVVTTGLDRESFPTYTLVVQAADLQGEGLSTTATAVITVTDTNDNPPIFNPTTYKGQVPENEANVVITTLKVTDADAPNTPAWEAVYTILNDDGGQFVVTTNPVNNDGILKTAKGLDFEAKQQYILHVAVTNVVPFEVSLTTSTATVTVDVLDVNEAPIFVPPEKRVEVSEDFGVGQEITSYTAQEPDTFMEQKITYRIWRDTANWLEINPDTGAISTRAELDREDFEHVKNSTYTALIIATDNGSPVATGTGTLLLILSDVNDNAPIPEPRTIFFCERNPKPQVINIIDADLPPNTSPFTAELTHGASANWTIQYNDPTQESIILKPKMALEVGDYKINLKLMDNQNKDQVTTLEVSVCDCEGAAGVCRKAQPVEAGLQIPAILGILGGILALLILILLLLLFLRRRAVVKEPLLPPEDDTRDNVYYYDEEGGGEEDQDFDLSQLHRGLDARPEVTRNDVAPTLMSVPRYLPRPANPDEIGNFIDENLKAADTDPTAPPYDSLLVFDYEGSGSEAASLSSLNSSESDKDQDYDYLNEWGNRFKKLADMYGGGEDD

In turn, `O=C(c1cc(F)cc(C2CCNCC2)c1)N1CCN(C(=O)c2ccc(O[C@H]3CCNC3)c(-c3ccc(F)cc3)c2)CC1` had a Ki in [1] of 20 µM.
In data set [1], `CC1(C)CCC(c2cc(C(=O)N3CCN(C(=O)c4cc(F)cc(N5CCNCC5)c4)CC3)ccc2O[C@H]2CCNC2)CC1` displayed a Ki of 70 µM.
For `Cl.Cl.O=C(c1cc(F)cc(N2CCNCC2)c1)N1CCN(C(=O)c2ccc(O[C@H]3CCNC3)c(C3CCC(C(F)(F)F)CC3)c2)CC1` (stereo partly specified), in data set [2], the inhibition result was “Dose-dependent effect”. This molecule also had a Ki in data set [1] of 16 µM. Besides, the 50% inhibitory concentration (IC50) in the data set on SW480 was 44 µM; in data set [3], 39 µM; in the data set with A549 [4], above 400 µM; with HEK293, 130 µM. Further, the “Ratio IC50” value in the data set with A549 [5] and in the data set on A549 [6] was above 10 in each case. The selectivity ratio in data set [7] and in data set [8] was 3 each time.
As for `O=C(c1cc(F)cc(N2CCNCC2)c1)N1CCN(C(=O)c2ccc(O[C@H]3CCNC3)c(C3CCC(F)(F)CC3)c2)CC1`, the Ki in data set [1] came to 45 µM.
Regarding `CCC1CCC(c2cc(C(=O)N3CCN(C(=O)c4cc(F)cc(N5CCNCC5)c4)CC3)ccc2O[C@H]2CCNC2)CC1` (stereo partly specified), the Ki in [1] was 170 µM.
The molecule `O=C(Nc1ccc(OC2CCNC2)c(-c2ccc(F)cc2)c1)c1ccc(O[C@H]2CCNC2)c(-c2ccc(F)c(F)c2)c1` (stereo partly specified) showed a Ki in data set [1] of 2.1 µM. In the data set filed under Homo sapiens, the Ratio Ki was found to be 125.
In the case of `O=C(c1cc(F)cc(N2CCNCC2)c1)N1CCN(C(=O)c2ccc(O[C@H]3CCNC3)c(C3CCCC3)c2)CC1`, in data set [1], affinity was put at a Ki of 53 µM.
In the case of `CC(C)c1cc2c(c(O)c1O)[C@@]1(C(=O)O)CCCC(C)(C)[C@@H]1CC2` [CARNOSIC ACID], the affinity in [1] corresponds to a Ki of 5.3 µM.
In the case of `O=C(c1cc(F)cc(N2CCNCC2)c1)N1CCN(C(=O)c2ccc(O[C@H]3CCNC3)c(-c3ccc(F)cc3)c2)CC1`, the IC50 in the data set with SW480 was 86 µM.
`NCCc1cc(F)cc(C(=O)N2CCN(C(=O)c3cnc(O[C@H]4CCNC4)c(-c4ccc(F)cc4)c3)CC2)c1` registered a Ki in [1] above 500 µM.
Consider `Cl.Cl.O=C(c1cc(F)cc(N2CCNCC2)c1)N1CCN(C(=O)c2ccc(O[C@H]3CCNC3)c(C3CCCCC3)c2)CC1`, for which the inhibition result in data set [2] was “Dose-dependent effect”. Further, the 50% inhibitory concentration (IC50) was determined as 5.6 µM in [1]; 550 µM in [9]; 22 µM with SW480; 26 µM in data set [3]; 300 µM in the data set with A549 [4]; 130 µM in the data set with HEK293. Moreover, the Ki in data set [9] turned out to be 510 µM; in data set [10] it was 39 µM; in [11] it was 53 µM; in data set [12], 29 µM. Besides, the inhibition result in data set [13] was “inactive”. For the same molecule, the “Ratio IC50” value with A549 [5] and with A549 [6] was above 10 throughout. Also, the selectivity ratio in [7] and in data set [8] was 3 in each case.

Broadly, the Ki is the equilibrium dissociation constant of an inhibitor or competing ligand from its target. Low readings indicate a stronger hold on the target, high ones a looser hold on the target. In general, IC50 refers to the concentration that gives 50% inhibition.
